This is an account of results in publication PMC7452664 (International Journal for Parasitology: Drugs and Drug …, 2020).

Entries after “also recorded” stand apart in the source; their conditions may differ. Where two headings read alike, the source gives them in different places.

The test system of data set [1] is T. cruzi intracellular amastigotes. In words: Drug test on intracellular amastigotes of T. cruzi. The format is cell-based, Trypanosoma cruzi. As to conditions: 72 h; for inhibition of T. cruzi amastigote numbers (highest reduction): concentration not given; for IC50: Trypanosoma cruzi, Vero; for antitrypanosomal activity on T. cruzi: data not shown. Put shortly: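 Gamma-irradiated (2200 rad) Vero cells, 3.6 × 10^4/well, plated overnight at 37 °C, 5% CO2. […] Serial dilutions added for 72 h, in quadruplicate, with benznidazole 2 μM as control. Fluorescence read at Ex 544/Em 612 nm. Inhibition versus infected untreated wells; IC50 from sigmoidal variable-slope fit.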

In data set [2] the test system is L. infantum promastigotes. In words: Anti-L. infantum promastigotes drug test. As to conditions: 48 h; for parasite-killing effect on promastigotes: data not shown. The format is cell-based, Leishmania infantum. The essentials: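 Promastigotes from a 4-day culture, 1 × 10^5/well, exposed to increasing concentrations for 48 h at 26 °C. Amphotericin B 0.25 μM as positive control. Cells lysed (1% Triton X-100, 2.9% sodium citrate), then 5 mM p-nitrophenyl phosphate added for 2 h at 37 °C. Stopped with 1 N NaOH and read at OD 405 nm. Inhibition calculated versus untreated controls.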

Data set [3] relates to P. falciparum 3D7 intraerythrocytic stage. In words: P. falciparum growth inhibition assay. As to conditions: for IC50: 3D7, 48 h, read-out: IC50 P. falciparum. The format is cell-based, Plasmodium falciparum. The essentials: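 Sorbitol-synchronized 3D7 rings in RBCs at 3% hematocrit, 0.8% parasitemia. Exposed 48 h at 37 °C (5% CO2, 2% O2, 93% N2), in triplicate. Chloroquine 80 nM as reference. Parasitemia measured by flow cytometry after SYTO 11 staining, with uninfected and untreated infected controls. Values standardized to chloroquine; inhibition versus untreated; IC50 from sigmoidal variable-slope fit.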

Data set [4] deals with T. brucei brucei 427 strain, bloodstream stage. In words: Screening of drugs against T. brucei. Format: cell-based, Trypanosoma brucei brucei. As to conditions: for IC50: Trypanosoma brucei. Put shortly:
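Strain 427 bloodstream forms in HMI-9 were pelleted (900 g, 10 min) and seeded at 5 × 10^5/well in warm medium with serial dilutions, in triplicate. Suramin 100 μM as positive control. After 24 h, Alamar Blue added and incubated 4 h at 37 °C. Fluorescence read at Ex 530/Em 590 nm. Inhibition versus untreated; IC50 from sigmoidal variable-slope fit.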

The conditions of data set [5]: ref Schaefer et al., 2012; cited from earlier work.
Data set [6] relates to T. brucei. As to conditions: ref Barnard et al., 1993; cited from earlier work.
Data set [7] deals with L. infantum intra-macrophage amastigotes. In words: Drug test on L. infantum intra-macrophage amastigotes. As to conditions: for decrease of number of intracellular amastigotes / reduction of percentage of infected macrophages: highest non-cytotoxic dose; for IC50: Leishmania infantum, U-937, 48 h, read-out: IC50 (parasite-killing activity, L. infantum intracellular amastigotes). The format is cell-based, Leishmania infantum. Put shortly:
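U937 cells were PMA-differentiated (50 nM, 48 h) and infected with 6-day metacyclic promastigotes at 10:1 for 24 h, then washed. Infected cells (5 × 10^4) were treated for 48 h in chamber slides, in duplicate, at concentrations non-toxic to macrophages (MTT, 48 h). Meglumine antimoniate 273 μM as control. Methanol-fixed, Giemsa-stained; 200 cells counted for infected macrophages and amastigotes.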

The conditions of data set [8]: ref Barnard et al., 1993; cited from earlier work.
Data set [9] deals with L. mexicana promastigotes. As to conditions: concentrations as high as 0.5 mM; ref Turrens and Cazzulo, 1987; cited from earlier work.
The test system of a further data set is BS forms of T.brucei. As to conditions: read-out: IC50 BS forms of T.brucei; ref Chambers et al., 2008; cited from earlier work.
The test system of another data set is T. cruzi epimastigotes. As to conditions: read-out: IC50 T. cruzi epimastigotes; ref Turrens, 1986; cited from earlier work.
For data set [10], the system named is T. brucei. As to conditions: read-out: IC50 T. brucei; different T. brucei strain; ref Barquilla et al., 2008; cited from earlier work.
The mark [11] stands for this setting: read-out: IC50 T. cruzi intracelular amastigotes.
The mark [12] stands for this setting: 24 h, read-out: IC50 T. brucei Bloodstream stage.
[13] abbreviates: 24 h, read-out: IC50 T. brucei brucei.
The mark [14] stands for this setting: read-out: IC50 T. cruzi amastigotes.

Turning to `O=CC[C@@H](O)[C@H](O)[C@H](O)CO` [2DG, 2-deoxy-D-glucose], the “inhibition of T. cruzi amastigote numbers (highest reduction)” value in data set [1] is 89.3%. Further, in data set [1] (setting [11]), the IC50 stood at 7270 ± 0.47 µM. Further, in data set [2] (0.2 mM), the “parasite-killing effect on promastigotes” value is reported as “slight parasite-killing effect”. Also, in [3] (48 h), the “P. falciparum growth inhibition” value is reported as “growth inhibition values close to those obtained by CQ”. Moreover, the “parasite-killing activity on T. brucei” value in data set [4] (24 h) is reported as “No parasite-killing activity was detected”.
Take `O=C(O)C(=O)CBr` [3BP, 3-bromopyruvic acid]: the “safety in rodents” value in [5] is on record as “apparently being safe in rodents, where only a reduction in body weight was recorded”. Also, the “antitrypanosomal activity on T. cruzi” value in data set [1] is “did not show consistent antitrypanosomal activity; also recorded: no efficacy”. For the same molecule, the “parasite-killing effect on promastigotes” value in data set [2] (37 μM) is “slight parasite-killing effect”. Besides, in [3] (48 h), the “P. falciparum growth inhibition” value is “slight effect on parasite growth inhibition; also recorded: no efficacy”. For the same molecule, the “parasite-killing activity on T. brucei” value in [4] (24 h, concentration not given) is recorded as 93.2%. For the same molecule, the 50% inhibitory concentration (IC50) amounted to 76.6 µM in [4] (setting [12]), 76.6 µM in data set [4] (setting [13]) and 24.9 µM in data set [7]. The “concentration inhibiting motility and growth of T. brucei” value with T. brucei [6] was 13.4 µM. Also, the “decrease of number of intracellular amastigotes” value in [7] (75 μM, 48 h) turned out to be 78.3%. In data set [7] (75 μM, 48 h), the “reduction of percentage of infected macrophages” value is reported as 48.4%. For the same molecule, the “toxicity in humans” value in [8] was “toxicity in humans”.
For `C[C@@H]1[C@H](O)[C@@H](C)/C=C/C=C/C=C/C=C/C=C/C=C/C=C/[C@H](O[C@@H]2O[C@H](C)[C@@H](O)[C@H](N)[C@@H]2O)C[C@@H]2O[C@](O)(C[C@@H](O)C[C@@H](O)[C@H](O)CC[C@@H](O)C[C@@H](O)CC(=O)O[C@H]1C)C[C@H](O)[C@H]2C(=O)O` [AmB, amphotericyn B], the “survival rate of L. infantum promastigotes” value in [2] (0.25 μM) is on record as 36%.
On to `CCN(CC)CCCC(C)Nc1ccnc2cc(Cl)ccc12` (stereo not drawn) [CQ, chloroquine], for which the inhibition at 0.08 µM in [3] (Plasmodium falciparum, 3D7, read-out: parasite growth inhibition) was > 90%.
As for `O=C(O)C(Cl)Cl` [DCA, dichloroacetic acid], the IC50 is 25800 µM in [1] (setting [14]), 25800 ± 59 µM in data set [1] (setting [11]), 1240 µM in [4] (setting [12]) and 632 µM in data set [7]. For the same molecule, in data set [1] (high concentrations (up to 100 mM)), the “inhibition of T. cruzi amastigotes, highest value” worked out at 74.1%. In addition, the “effect on L. infantum promastigote survival” value in [2] is listed as “did not detectably impair”. Also, the “P. falciparum growth inhibition” value in data set [3] (48 h) is reported as “growth inhibition values close to those obtained by CQ”. In [4] (24 h), the “concentration achieving complete clearance of cultured T. brucei brucei” value came to 12.5 mM. For the same molecule, the “decrease of number of intracellular amastigotes” value in [7] (25 mM, 48 h) was 90.7%. For the same molecule, the “reduction of percentage of infected macrophages” value in [7] (25 mM, 48 h) amounted to 74.4%.
For `O=C(O)c1nn(Cc2ccc(Cl)cc2Cl)c2ccccc12` [LND, lonidamine], the “effect on L. mexicana promastigotes” value in data set [9] is reported as “only a leishmaniostatic effect was observed”. Also, the IC50 with BS forms of T.brucei is 50 µM; in [1] (setting [14]), 82.4 µM; in data set [1] (setting [11]), 82.4 µM; in [3] (Plasmodium falciparum) it was 209 µM; in data set [4] (setting [12]), 26.8 µM; in [4] (setting [13]) it was 26.8 µM. In addition, the IC50 with T. cruzi epimastigotes was 80 µM. The “inhibition of T. cruzi amastigote numbers (highest reduction)” value in data set [1] is 99.4%. Moreover, the “effect on L. infantum promastigote survival” value in data set [2] is “did not detectably impair; also recorded: no effect was detected”. In addition, in data set [3] (48 h), the “concentration of peak antimalarial activity” value was 300 µM. The “parasite-killing activity on T. brucei” value in data set [4] (24 h, concentration not given) is listed as 97.7%.
Consider `CN(C)C(=N)N=C(N)N` [MET, metformin], for which the half-maximal inhibitory concentration (IC50) came to 18500 µM in data set [1] (setting [14]), 18500 ± 18 µM in data set [1] (setting [11]) and 17300 ± 15 µM in data set [4] (setting [12]). Also, the “effect on L. infantum promastigote survival” value in data set [2] is recorded as “did not detectably impair”. The “P. falciparum growth inhibition” value in data set [3] (48 h) is on record as “growth inhibition values close to those obtained by CQ”. Also, the “parasite elimination, T. brucei” value in data set [4] (20 mM, 24 h) was determined as 57%.
With `CO[C@H]1C[C@@H]2CC[C@@H](C)[C@@](O)(O2)C(=O)C(=O)N2CCCC[C@H]2C(=O)O[C@H]([C@H](C)C[C@@H]2CC[C@@H](O)[C@H](OC)C2)CC(=O)[C@H](C)/C=C(\C)[C@@H](O)[C@@H](OC)C(=O)[C@H](C)C[C@H](C)/C=C/C=C/C=C/1C` [SIR, sirolimus], in [1], the “antitrypanosomal activity on T. cruzi” value is recorded as “did not show consistent antitrypanosomal activity; also recorded: did not affect the viability”. In addition, the IC50 with T. brucei [10] is 0.152 µM; in data set [3] (Plasmodium falciparum), ~2.5 µM; in data set [4] (setting [12]) it was 2.14 µM. Also, in [2], the “effect on L. infantum promastigote survival” value is on record as “did not detectably impair”. Further, the “P. falciparum growth inhibition” value in data set [3] (48 h) is given as “growth inhibition values close to those obtained by CQ”. The “concentration achieving complete clearance of cultured T. brucei brucei” value in data set [4] (24 h) came out at 0.00685 mM. In data set [7] (10 μM, data not shown), the “effect on parasite burden and infected macrophages” value was “modest increase of the parasite burden and number of infected macrophages”. For the same molecule, the “anti-parasitic effect on L. infantum intra-macrophage amastigotes” value in data set [7] (48 h, data not shown) is “did not show any parasiticidal effect; also recorded: increase of parasite load”.
Turning to `Cc1ccc(C(=O)Nc2ccc(S(=O)(=O)O)c3cc(S(=O)(=O)O)cc(S(=O)(=O)O)c23)cc1NC(=O)c1cccc(NC(=O)Nc2cccc(C(=O)Nc3cc(C(=O)Nc4ccc(S(=O)(=O)O)c5cc(S(=O)(=O)O)cc(S(=O)(=O)O)c45)ccc3C)c2)c1` [SUR, suramin], the “parasite clearance, T. brucei” value in data set [4] (100 μM, control drug) is 96%.
